{"source": "ChEMBL document CHEMBL1212783", "about": "“Cellular pharmacology of the anti-hepatitis B virus agent beta-L-2',3'-didehydro-2',3'-dideoxy-N4-hydroxycytidine: relevance for activation in HepG2 cells” (Antimicrob Agents Chemother, 2010)", "key": {"[1]": {"system": "Hepatitis B virus", "assay": "Inhibition of HBV DNA polymerase at 1 uM"}, "[2]": {"assay": "Half life in human HepG2 cells by HPLC analysis", "assay_type": "ADME, cell-based", "procedure,_shortened": "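HepG2 cells (1.5 × 10^6/well) were loaded 24 h with 10 μM [3H]-labelled nucleoside, washed three times and chased in drug-free medium. Cells were harvested at intervals, then counted and methanol-extracted. Mono-, di- and triphosphates were quantified by radio-HPLC. t1/2 was calculated as 0.693/κ, where κ is the terminal slope of a semilog plot of intracellular phosphate level versus time.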"}, "[3]": {"system": "HepG2", "assay": "Drug metabolism in human HepG2 cells assessed as compound triphosphate level per 10^6 cells at 10 uM after 18 hrs by reversed-phase HPLC analysis", "assay_type": "ADME, cell-based", "details": "hepg2, 18 h", "procedure,_shortened": "(§1)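 HepG2 cells were grown in DMEM with 10% FBS and 1 mM pyruvate at 37°C, 5% CO2. They were seeded at 2.5 × 10^6/well and exposed after adherence to 2 or 10 μM [3H]-labelled nucleoside (440 or 1,000 dpm/pmol) for 6–24 h. Cells were washed in ice-cold PBS, trypsinized and counted (viability >95%). Metabolites were extracted twice in 60% methanol at −20°C for 16 h. Extracts were separated by ion-pair reverse-phase C18 HPLC and counted by fraction scintillation. Phosphates were identified by UV spectra, a triphosphate standard and alkaline phosphatase digestion.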"}, "[4]": {"system": "HepG2", "assay": "Drug metabolism in human HepG2 cells assessed as compound triphosphate level per 10^6 cells at 2 uM after 24 hrs by reversed-phase HPLC analysis", "assay_type": "ADME, cell-based", "details": "hepg2, 24 h", "procedure,_shortened": "as §1"}, "[5]": {"system": "HepG2", "assay": "Drug metabolism in human HepG2 cells assessed as compound triphosphate level per 10^6 cells at 10 uM after 6 hrs by reversed-phase HPLC analysis", "assay_type": "ADME, cell-based", "details": "hepg2, 6 h", "procedure,_shortened": "as §1"}, "[6]": {"system": "HepG2", "assay": "Drug metabolism in human HepG2 cells assessed as compound monophosphate level per 10^6 cells at 10 uM after 24 hrs by reversed-phase HPLC analysis", "assay_type": "ADME, cell-based", "details": "hepg2, 24 h", "procedure,_shortened": "as §1"}, "[7]": {"system": "HepG2", "assay": "Drug metabolism in human HepG2 cells assessed as compound triphosphate level per 10^6 cells at 10 uM after 12 hrs by reversed-phase HPLC analysis", "assay_type": "ADME, cell-based", "details": "hepg2, 12 h", "procedure,_shortened": "as §1"}, "[8]": {"system": "HepG2", "assay": "Drug metabolism in human HepG2 cells assessed as compound monophosphate level per 10^6 cells at 2 uM after 6 hrs by reversed-phase HPLC analysis", "assay_type": "ADME, cell-based", "details": "hepg2, 6 h", "procedure,_shortened": "as §1"}, "[9]": {"system": "HepG2", "assay": "Drug metabolism in human HepG2 cells assessed as compound diphosphate level per 10^6 cells at 10 uM after 18 hrs by reversed-phase HPLC analysis", "assay_type": "ADME, cell-based", "details": "hepg2, 18 h", "procedure,_shortened": "as §1"}, "[10]": {"system": "HepG2", "assay": "Drug metabolism in human HepG2 cells assessed as compound triphosphate level per 10^6 cells at 10 uM after 24 hrs by reversed-phase HPLC analysis", "assay_type": "ADME, cell-based", "details": "hepg2, 24 h", "procedure,_shortened": "as §1"}, "[11]": {"system": "HepG2", "assay": "Drug metabolism in human HepG2 cells assessed as compound diphosphate level per 10^6 cells at 10 uM after 12 hrs by reversed-phase HPLC analysis", "assay_type": "ADME, cell-based", "details": "hepg2, 12 h", "procedure,_shortened": "as §1"}, "[12]": {"system": "HepG2", "assay": "Drug metabolism in human HepG2 cells assessed as compound monophosphate level per 10^6 cells at 2 uM after 18 hrs by reversed-phase HPLC analysis", "assay_type": "ADME, cell-based", "details": "hepg2, 18 h", "procedure,_shortened": "as §1"}, "[13]": {"system": "HepG2", "assay": "Drug metabolism in human HepG2 cells assessed as compound monophosphate level per 10^6 cells at 2 uM after 24 hrs by reversed-phase HPLC analysis", "assay_type": "ADME, cell-based", "details": "hepg2, 24 h", "procedure,_shortened": "as §1"}, "[14]": {"system": "HepG2", "assay": "Drug metabolism in human HepG2 cells assessed as compound triphosphate level per 10^6 cells at 2 uM after 6 hrs by reversed-phase HPLC analysis", "assay_type": "ADME, cell-based", "details": "hepg2, 6 h", "procedure,_shortened": "as §1"}, "[15]": {"system": "HepG2", "assay": "Drug metabolism in human HepG2 cells assessed as compound diphosphate level per 10^6 cells at 2 uM after 12 hrs by reversed-phase HPLC analysis", "assay_type": "ADME, cell-based", "details": "hepg2, 12 h", "procedure,_shortened": "as §1"}, "[16]": {"system": "HepG2", "assay": "Drug metabolism in human HepG2 cells assessed as compound diphosphate level per 10^6 cells at 10 uM after 24 hrs by reversed-phase HPLC analysis", "assay_type": "ADME, cell-based", "details": "hepg2, 24 h", "procedure,_shortened": "as §1"}, "[17]": {"system": "HepG2", "assay": "Drug metabolism in human HepG2 cells assessed as compound diphosphate level per 10^6 cells at 2 uM after 6 hrs by reversed-phase HPLC analysis", "assay_type": "ADME, cell-based", "details": "hepg2, 6 h", "procedure,_shortened": "as §1"}, "[18]": {"system": "HepG2", "assay": "Drug metabolism in human HepG2 cells assessed as compound diphosphate level per 10^6 cells at 10 uM after 6 hrs by reversed-phase HPLC analysis", "assay_type": "ADME, cell-based", "details": "hepg2, 6 h", "procedure,_shortened": "as §1"}, "[19]": {"system": "HepG2", "assay": "Drug metabolism in human HepG2 cells assessed as compound monophosphate level per 10^6 cells at 2 uM after 12 hrs by reversed-phase HPLC analysis", "assay_type": "ADME, cell-based", "details": "hepg2, 12 h", "procedure,_shortened": "as §1"}, "[20]": {"system": "HepG2", "assay": "Drug metabolism in human HepG2 cells assessed as compound triphosphate level per 10^6 cells at 2 uM after 18 hrs by reversed-phase HPLC analysis", "assay_type": "ADME, cell-based", "details": "hepg2, 18 h", "procedure,_shortened": "as §1"}, "[21]": {"system": "HepG2", "assay": "Drug metabolism in human HepG2 cells assessed as compound monophosphate level per 10^6 cells at 10 uM after 12 hrs by reversed-phase HPLC analysis", "assay_type": "ADME, cell-based", "details": "hepg2, 12 h", "procedure,_shortened": "as §1"}, "[22]": {"system": "HepG2", "assay": "Drug metabolism in human HepG2 cells assessed as compound monophosphate level per 10^6 cells at 10 uM after 6 hrs by reversed-phase HPLC analysis", "assay_type": "ADME, cell-based", "details": "hepg2, 6 h", "procedure,_shortened": "as §1"}, "[23]": {"system": "HepG2", "assay": "Drug metabolism in human HepG2 cells assessed as compound diphosphate level per 10^6 cells at 2 uM after 18 hrs by reversed-phase HPLC analysis", "assay_type": "ADME, cell-based", "details": "hepg2, 18 h", "procedure,_shortened": "as §1"}, "[24]": {"system": "HepG2", "assay": "Drug metabolism in human HepG2 cells assessed as compound triphosphate level per 10^6 cells at 2 uM after 12 hrs by reversed-phase HPLC analysis", "assay_type": "ADME, cell-based", "details": "hepg2, 12 h", "procedure,_shortened": "as §1"}, "[25]": {"system": "Hepatitis B virus", "assay": "Antiviral activity against HBV infected in human HepG2(2.2.15) cells", "assay_type": "functional", "details": "read-out: ED50 (the source's name)"}, "[26]": {"assay": "Cytotoxicity against human HepG2 cells at 2 uM after 48 hrs", "assay_type": "cell-based", "details": "read-out: INH", "procedure,_shortened": "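HepG2 cells were preincubated 24 h with 3 μM 3-deazauridine, then exposed for a second 24 h to 3 μM deazauridine plus 2 μM tritiated test nucleoside. Read-out was inhibition of HepG2 cell growth over the 48 h.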"}, "[27]": {"system": "HepG2", "assay": "Drug metabolism in human HepG2 cells assessed as compound monophosphate level per 10^6 cells at 10 uM after 18 hrs by reversed-phase HPLC analysis", "assay_type": "ADME, cell-based", "details": "hepg2, 18 h", "procedure,_shortened": "as §1"}, "[28]": {"system": "HepG2", "assay": "Drug metabolism in human HepG2 cells assessed as compound diphosphate level per 10^6 cells at 2 uM after 24 hrs by reversed-phase HPLC analysis", "assay_type": "ADME, cell-based", "details": "hepg2, 24 h", "procedure,_shortened": "as §1"}, "[29]": {"assay": "Cytotoxicity against human HepG2 cells", "assay_type": "cell-based", "details": "read-out: CD50 (the source's name)"}}}
{"smiles": "O=c1nc(NO)ccn1[C@@H]1C=C[C@H](COP(=O)(O)OP(=O)(O)OP(=O)(O)O)O1", "values": [{"measurement": "inhibition", "setting": "[1]", "value": 90, "unit": "%"}, {"measurement": "half-life", "setting": "[2]", "value": 1780, "unit": "min"}]}
{"smiles": "O=c1nc(NO)ccn1[C@@H]1C=C[C@H](COP(=O)(O)OP(=O)(O)O)O1", "values": [{"measurement": "half-life", "setting": "[2]", "value": 1120, "unit": "min"}]}
{"smiles": "O=c1nc(NO)ccn1[C@@H]1C=C[C@H](CO)O1", "values": [{"measurement": "Stability", "setting": "[3]", "value": 15.2, "unit": "pmol"}, {"measurement": "Stability", "setting": "[4]", "value": 5.3, "unit": "pmol"}, {"measurement": "Stability", "setting": "[5]", "value": 5.3, "unit": "pmol"}, {"measurement": "Stability", "setting": "[6]", "value": 11.5, "unit": "pmol"}, {"measurement": "Stability", "setting": "[7]", "value": 10.4, "unit": "pmol"}, {"measurement": "Stability", "setting": "[8]", "value": 0.5, "unit": "pmol"}, {"measurement": "Stability", "setting": "[9]", "value": 30.3, "unit": "pmol"}, {"measurement": "Stability", "setting": "[10]", "value": 19.4, "unit": "pmol"}, {"measurement": "Stability", "setting": "[11]", "value": 22.6, "unit": "pmol"}, {"measurement": "Stability", "setting": "[12]", "value": 2.3, "unit": "pmol"}, {"measurement": "Stability", "setting": "[13]", "value": 4, "unit": "pmol"}, {"measurement": "Stability", "setting": "[14]", "value": 1.1, "unit": "pmol"}, {"measurement": "Stability", "setting": "[15]", "value": 4.5, "unit": "pmol"}, {"measurement": "Stability", "setting": "[16]", "value": 43.5, "unit": "pmol"}, {"measurement": "Stability", "setting": "[17]", "value": 1.3, "unit": "pmol"}, {"measurement": "Stability", "setting": "[18]", "value": 11.5, "unit": "pmol"}, {"measurement": "Stability", "setting": "[19]", "value": 1.3, "unit": "pmol"}, {"measurement": "Stability", "setting": "[20]", "value": 3.8, "unit": "pmol"}, {"measurement": "Stability", "setting": "[21]", "value": 5.6, "unit": "pmol"}, {"measurement": "Stability", "setting": "[22]", "value": 4.4, "unit": "pmol"}, {"measurement": "Stability", "setting": "[23]", "value": 6.6, "unit": "pmol"}, {"measurement": "Stability", "setting": "[24]", "value": 3.1, "unit": "pmol"}, {"measurement": "EC50", "setting": "[25]", "value": 30, "unit": "nM"}, {"measurement": "cytotoxicity at 48 h, 2 µM", "setting": "[26]", "value": 11, "unit": "%"}, {"measurement": "Stability", "setting": "[27]", "value": 7.3, "unit": "pmol"}, {"measurement": "Stability", "setting": "[28]", "value": 9.8, "unit": "pmol"}]}
{"smiles": "Nc1ccn([C@@H]2C=C[C@H](CO)O2)c(=O)n1", "values": [{"measurement": "CC50", "setting": "[29]", "value": 20, "unit": "µM"}]}
